Assay results published in article PMC4306711 (The Journal of General Physiology, 2015).
Read-outs that look alike come from different tables or passages of the source.

Columns and labels:
WT rKv2.1 = assay: Two-electrode voltage-clamp of WT rKv2.1 in Xenopus oocytes; type: cell-based, rat; details: 1 µM toxin; 300-ms depolarization to 0 mV, holding −90 mV, tail −60 mV
[1] = tested on: rNav1.2a/Kv2.1 VSD IV paddle chimera; type: cell-based, rat
[2] = tested on: rNav1.2a/Kv2.1 VSD IV paddle chimera; details: electrophysiology; ref Bosmans et al., 2008; cited from earlier work
rNav1.2a = details: cited from earlier work
[3] = tested on: rNav1.2a/Kv2.1 VSD IV R1629A/L1630A paddle chimera; type: cell-based, rat; details: 100 nM AaHII; holding −10 mV, 300-ms step after −150 mV, tail −150 mV
[4] = tested on: isolated rNav1.2a VSD II paddle motif; assay: SPR with immobilized rNav1.2a VSD II paddle peptide; type: binding, rat; details: up to 20 µM toxin, 25°C
[5] = target: rNav1.2a/Kv2.1 VSD IV chimera R1629A; details: read-out: apparent KD, VSD IV chimera R1629A, ref Bosmans et al., 2008; cited from earlier work
[6] = target: rNav1.2a/Kv2.1 VSD IV chimera L1630A; details: read-out: apparent KD, VSD IV chimera L1630A, ref Bosmans et al., 2008; cited from earlier work
[7] = tested on: rNav1.2a/Kv2.1 VSD II paddle chimera; details: ref Bosmans et al., 2008; cited from earlier work
[8] = tested on: isolated rNav1.2a VSD IV paddle motif; assay: SPR with immobilized rNav1.2a VSD IV paddle peptide; type: binding, rat; details: 50 fmol peptide, heterogeneous ligand model, n = 3
Method in brief: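 Biotinylated synthetic VSD IV paddle peptide (~50 fmol) captured on neutravidin amine-coupled to a CM5 chip. Run at 25°C in 50 mM phosphate, pH 7.2. Toxin at 15–2,000 nM injected at 20 µl/min after a steady baseline; control flow cell subtracted; regenerated with 1 M NaCl (15 s, 30 µl/min). Bulk signal excluded, then fitted to a two-site heterogeneous ligand model; n = 3, mean ± SD.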

[9] = tested on: rNav1.2a/Kv2.1 VSD II paddle chimera; type: cell-based, rat
Kv1.3 = details: ref Crest et al., 1992; cited from earlier work
Kv1.1 = details: ref Crest et al., 1992; cited from earlier work
Nav channel = details: ref Crest et al., 1992; cited from earlier work
[10] = SPR, Biacore T200, 25°C, pH 7.2, 15–2,000 nM, mean ± SD

Molecule: AaHI: α-scorpion toxin from Androctonus australis Hector
- effect on WT Kv2.1 K^+ current (WT rKv2.1): insensitive
- voltage-dependent K^+ current inhibition, VSD IV paddle chimera ([1]; 100 nM toxin, 300-ms depolarization, holding −90 mV): robust voltage-dependent K^+ current inhibition
- depolarizing shift in midpoint (V1/2), VSD IV paddle chimera ([1]; 100 nM toxin, Boltzmann fit, n = 3, holding −90 mV, tail −60 mV): ~15 mV

Molecule: AaHII: α-scorpion toxin from Androctonus australis Hector
- inhibition of WT rNav1.2a/Kv2.1 VSD IV chimera compared with double mutant ([1]; 100 nM AaHII): influenced to a much lesser extent
- binding to VSD IV paddle (rNav1.2a/Kv2.1 chimeras) [2]: shown to bind to the VSD IV paddle motif in rNav1.2a
- Kd (rNav1.2a; read-out: affinity for WT rNav1.2a, WT rNav1.2a, ref Wang et al., 2011): ~5 nM
- inhibition of R1629A/L1630A double mutant chimera [3]: strongly inhibits the double mutant
- SPR effect on VSD II paddle motif at high toxin concentration [4]: did not notice an effect
- Kd [5]: 235 ± 24 nM
- Kd [6]: 205 ± 23 nM
- interaction with rNav1.2a/Kv2.1 VSD II paddle chimera [7]: no interaction was observed
- dissociation rate constant kd1 [8, 10]: 0.000979 ± 0.00014 s⁻¹
- dissociation rate constant kd2 [8, 10]: 0.0281 ± 0.0058 s⁻¹
- high affinity KD1 (kd1/ka1) [8, 10]: 479 ± 241 nM
- RUmax1 ([8]; high affinity site): 135
- RUmax2 ([8]; lower affinity site): 23

Molecule: CssIV: β-scorpion toxin from Centruroides suffusus suffusus
- influence on VSD IV chimera ([1]; 1 µM toxin, n = 3, holding −90 mV, tail −60 mV): does not influence the VSD IV chimera
- depolarizing shift in V1/2, VSD II chimera ([9]; 1 µM toxin, Boltzmann fit, n = 3, holding −90 mV, tail −60 mV): ~14 mV
- V1/2 in the presence of toxin, VSD II chimera ([9]; 1 µM toxin, control 33 ± 2 mV, mean ± SEM, n = 3, holding −90 mV, tail −60 mV): 47 ± 1 mV
- concentration required to begin inhibiting the rNav1.2a/Kv2.1 VSD II paddle chimera ([9]; Xenopus oocytes, ∼22°C): 1 µM

Molecule: kaliotoxin [KTX]
- Kv1.3 pore block (Kv1.3): blocks
- Kv1.1 pore block (Kv1.1): blocks
- influence on Nav channel function (Nav channel): does not influence Nav channel function

B1: TsVII: β-scorpion toxin from the Brazilian scorpion Tityus serrulatus (protein, UniProt P15226 21-81, looked up)
Beta-mammal/insect toxin Ts1: KEGYLMDHEGCKLSCFIRPSGYCGRECGIKKGSSGYCAWPACYCYGLPNWVKVWDRATNKC
modifications: ends and bridges not checked
- binding to VSD IV paddle (rNav1.2a/Kv2.1 chimeras) [2]: can also bind to the VSD IV paddle
- Kd (rNav1.2a; read-out: apparent KD, rNav1.2a, ref Bosmans et al., 2008): 25 to 121 nM
